# An excerpt weighted towards active compounds, which were near 2.2% of everything screened.
# Arbovirus inh: antivirals against arbovirus infection, primary screen, cell-based, full library, 10K replicate subset | arbovirus infection cell-based antiviral screen | inhibition, % at 10 µM | hit rate 0.37% among 200,000; in the data active means inhibition above about 30%
# p97 inhibitor: inhibitors of human p97 ATPase, primary screen, biochemical; recombinant p97 ATPase, Kinase-Glo ATP luminescence, 3 h; inhibition, % at 8 µM; hit rate 0.42% among 220,000; in the data active means inhibition above about 15%;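 further: 0% = DMSO vehicle and 100% = wells lacking enzyme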
# Wee1 degr inh: Wee1 degradation inhibitors, primary screen, cell-based, HeLa, Wee1K328M-luciferase, luminescence | reporter increase, % at 5 µM | HeLa Luc-Wee1K328M stability; 100% = proteasome inhibitor MG132 effect | AID 1321, 2008 | hit rate 1.2% among 220,000 | Wee1-like protein kinase (Homo sapiens), P30291;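 active means activation above the mean of all tested compounds plus 3 SD, set per screening run, cut at about 8.8% in these data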;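 further: cells exposed to compound for 20 h before luminescence read; 0% = DMSO alone and 100% = MG132 at 30 µM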
# Target sequence (P30291 whole entry K328M): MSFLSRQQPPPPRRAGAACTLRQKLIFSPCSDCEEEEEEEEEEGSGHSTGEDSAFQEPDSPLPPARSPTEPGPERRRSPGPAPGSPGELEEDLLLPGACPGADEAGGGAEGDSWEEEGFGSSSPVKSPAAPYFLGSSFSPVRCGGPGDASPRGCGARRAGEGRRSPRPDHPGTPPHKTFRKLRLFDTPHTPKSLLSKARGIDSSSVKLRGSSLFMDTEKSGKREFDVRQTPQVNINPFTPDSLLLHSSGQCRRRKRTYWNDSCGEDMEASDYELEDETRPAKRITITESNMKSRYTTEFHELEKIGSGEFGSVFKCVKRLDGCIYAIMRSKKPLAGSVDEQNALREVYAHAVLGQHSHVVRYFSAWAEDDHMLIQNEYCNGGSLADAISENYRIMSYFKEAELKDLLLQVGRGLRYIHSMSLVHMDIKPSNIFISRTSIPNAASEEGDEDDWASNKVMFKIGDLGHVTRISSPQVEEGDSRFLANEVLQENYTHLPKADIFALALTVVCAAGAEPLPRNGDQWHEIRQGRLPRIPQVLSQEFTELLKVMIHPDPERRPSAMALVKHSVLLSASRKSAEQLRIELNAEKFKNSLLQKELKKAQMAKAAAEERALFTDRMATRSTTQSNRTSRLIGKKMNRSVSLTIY
# Redox H2O2 prof: compounds producing H2O2 with reducing agent – biochemical, NIH compound library profiling, artefact control for MLSCN library redox annotation, primary screen; DTT-dependent redox cycling H2O2, phenol red/HRP absorbance; 100% = 100 µM peroxide control, 0% = buffer; activation, % at 10 µM; hit rate 0.03% among 200,000; AID 878, 2007;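 active means activation of at least 50% relative to the plate's high and low controls in the primary single-dose screen; inactive means activation below 50%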;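 further: compound incubated with DTT at 0.8 mM final as the reducing agent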
# RBBP9 inhibitor: human RBBP9 inhibitors, primary screen, biochemical, fluorescence polarization, FP-Rh probe, HTS; Serine hydrolase RBBP9 (Homo sapiens), O75884; recombinant RBBP9; inhibition, % at 7.94 µM; hit rate 0.2% among 220,000;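 active means inhibition above the campaign mean of all tested compounds plus 3 SD, cut at about 14% in these data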;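 further: plate controls were DMSO wells with RBBP9 for no effect and wells lacking RBBP9 protein for full effect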
#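 Assay system: recombinant human RBBP9; Reagent: Serine-hydrolase probe FP-Rh, 375 nM pre-mixing; Doses: 7.94 µM single dose, 0.794% DMSO; Incubation: 30 min then 45 min, 25 °C; Detection: fluorescence polarization (mP), excitation 525 nm, emission 598 nm; Evaluation: percent inhibition from mP, scaled between DMSO and no-protein wells.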
# PKD1 inh: inhibitors of human PKD1 kinase, biochemical, fluorescence polarization; inhibition, % (concentration not given with the values); hit rate 0.056% among 200,000; AID 797, 2007; PKD1 kinase fluorescence polarization assay; Serine/threonine-protein kinase D1 (Homo sapiens), Q15139; in the data active means inhibition above about 50%
# * marks the source's active call; other numbers are inactive results; nt = no result given.
SMILES,Arbovirus inh,p97 inhibitor,Wee1 degr inh,Redox H2O2 prof,RBBP9 inhibitor,PKD1 inh
COC(=O)c1ccccc1NC(=O)c1cc(-c2ccc(O)cc2)on1,48*,0,2,0,-8,-8
COc1ccc(-c2coc3cc(O)cc(O)c3c2=O)cc1,-11,4,10*,0,-9,-5
Cc1[nH]n(C)c(=O)c1C(=O)c1c(-c2ccccc2Cl)noc1C,nt,6,1,nt,-4,nt
Cc1cc([N+](=O)[O-])c2c(c1C)C1C=CCC1C(c1ccccn1)N2 (stereo unspecified),13,6,6,0,-2,-6
O=C(NC1CCCCC1)C(c1ccc(F)cc1)N(Cc1ccco1)C(=O)CN1C(=O)c2ccccc2S1(=O)=O (stereo unspecified),-19,9,9.9*,1,-4,0
CCOC(=O)c1cnc2ccc(OCC)cc2c1NCc1ccccc1OC,-3,2,3,1,-10,-5
CCn1c(COc2cccc3ccccc23)nnc1SCC(N)=O,5,3,0,4,-2,-8
Cc1ccc(-n2cc(C(=O)c3cc(Cl)ccc3O)cc(C#N)c2=O)cc1,1,2,3,0,-3,-5
CCOC(=O)c1csc(NC(=O)CC2CCCC2)n1,30*,-1,1,0,-10,1
CNC(=O)c1c(NC(=O)c2cc(-c3cc(C)c(C)cc3O)n[nH]2)sc2c1CCCC2,nt,6,4,nt,7,nt
Cc1ccc(SCc2nc3ccccc3[nH]2)cc1,5,0,-2,-4,-5,3
COc1cc([N+](=O)[O-])ccc1NC(=O)CC1SC(=Nc2ccc(F)cc2)N(CCC2=CCCCC2)C1=O (stereo unspecified),48*,5,1,1,-3,-6
CCCNC(=O)Nc1nc2ccccc2s1,nt,3,9.2*,nt,1,nt
CC1Cc2ccccc2N1S(=O)(=O)c1cccc(C(=O)N2CCN(c3ncccn3)CC2)c1 (stereo unspecified),38*,-1,-4,-1,0,-5
CC(C)Oc1cccc(C(=O)NC(=S)Nc2cccnc2)c1,0,-2,2,-1,-7,4
O=C(NCC1CCCO1)c1cc(S(=O)(=O)Nc2ccc(Br)cc2)ccc1Cl (stereo unspecified),-6,2,-3,0,-6,-1
Cc1nc2c(C(=O)NCc3ccccc3Cl)c[nH]n2c(=O)c1Cl,22,15*,0,-4,-3,-13
CCOC(=O)N1CCN(c2ccccc2OC)CC1,nt,-3,9.6*,nt,-3,nt
O=C(COC(=O)C1c2ccccc2Oc2ccccc21)NC1CCS(=O)(=O)C1 (stereo unspecified),14,3,-1,0,-2,1
COc1cc(C(=O)Nc2ccc([N+](=O)[O-])cn2)cc(OC)c1OC,0,6,1,0,-8,-3
Cc1c(C(=O)NC(Cc2ccccc2)c2nc3ccccc3[nH]2)cccc1[N+](=O)[O-] (stereo unspecified),33*,3,0,1,-7,6
Cc1nc2c(C(=O)NCc3ccccc3)c[nH]n2c(=O)c1Cl,6,4,-2,1,-6,2
CCCCNc1nc(N)ncc1[N+](=O)[O-],nt,15*,1,nt,-7,nt
O=C(CN1C(=O)C2CCCCC2C1=O)OCC(=O)c1ccc(Cl)s1 (stereo unspecified),3,9,3,0,-9,-1
O=C(NCCc1ccc(Cl)cc1)Nc1cccc(Cl)c1,6,-7,8.9*,2,-18,-14
CCc1nnc(NC(=O)C2Cc3ccccc3CN2S(=O)(=O)CC)s1 (stereo unspecified),4,-3,5,-1,2,2
COc1cc(-c2nc(N)n[nH]2)cc(OC)c1OC,10,-9,9.6*,0,-11,-3

# Source: PubChem BioAssay
